Results published in ChEMBL document CHEMBL2177069, “Novel peptidomimetic compounds containing redox active chalcogens and quinones as potential anticancer agents” (Eur J Med Chem, 2012).

Columns and labels:
KM12 = experiment: Cytotoxicity against human KM12 cells; assay type: functional
NCI-H322M = experiment: Cytotoxicity against human NCI-H322M cells; assay type: functional
Saccharomyces cerevisiae [1] = experiment: Growth inhibition of UFD2-deficient Saccharomyces cerevisiae YDL190C mutant at 20 ug/disc after 24 to 48 hrs by agar diffusion assay; assay type: functional; conditions: read-out: DIZ
Outline: (§1)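 S. cerevisiae deletion mutants or wild type grown on YPD, seeded into liquid agar medium at an optical density of 0.1. 6 mm paper discs soaked with methanolic compound solution were placed on the plates and incubated at 30 °C. Growth was checked after 1 and 2 days, and the inhibition zone diameter was recorded in mm.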

T47D = experiment: Cytotoxicity against human T47D cells; assay type: functional
Saccharomyces cerevisiae [2] = experiment: Growth inhibition of RCK1-deficient Saccharomyces cerevisiae YGL158W mutant at 20 ug/disc after 24 to 48 hrs by agar diffusion assay; assay type: functional; conditions: read-out: DIZ; outline: as §1
CAKI-1 = experiment: Cytotoxicity against human Caki1 cells; assay type: functional
NCI-H226 = experiment: Cytotoxicity against human NCI-H226 cells; assay type: functional
RPMI-8226 = experiment: Cytotoxicity against human RPMI8226 cells; assay type: functional
TK-10 = experiment: Cytotoxicity against human TK10 cells; assay type: functional
A-431 = experiment: Cytotoxicity against human A431 cells after 24 hrs by MTT assay; assay type: functional, cell-based; conditions: A-431, 24 h
Outline: (§2)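 MTT assay. Cells were seeded at 50,000 cells/mL in medium with 10% fetal calf serum and grown for two days at 37 °C, 10% CO2. Serial dilutions of compound were then added for 24 h. MTT was added (final 0.5 mg/mL) for 2 h, and the formazan was pelleted, washed, dissolved in isopropanol with 0.4% HCl and read at 590 nm. IC50 is the concentration giving 50% of untreated-control absorbance, taken from dose-response curves; mean of two parallel experiments.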

UO-31 = experiment: Cytotoxicity against human UO31 cells; assay type: functional
HT-29 = experiment: Cytotoxicity against human HT-29 cells; assay type: functional
UACC-62 = experiment: Cytotoxicity against human UACC62 cells; assay type: functional
HCT-116 = experiment: Cytotoxicity against human HCT116 cells; assay type: functional
HUVEC = experiment: Cytotoxicity against human HUVEC cells after 24 hrs by MTT assay; assay type: cell-based; outline: as §2
ACHN = experiment: Cytotoxicity against human ACHN cells; assay type: functional
RXF 393 = experiment: Cytotoxicity against human RXF393 cells; assay type: functional
SW-620 = experiment: Cytotoxicity against human SW620 cells; assay type: functional
A498 = experiment: Cytotoxicity against human A498 cells; assay type: functional
SR = experiment: Cytotoxicity against human SR cells; assay type: functional
NCI-H522 = experiment: Cytotoxicity against human NCI-H522 cells; assay type: functional
SNB-19 = experiment: Cytotoxicity against human SNB19 cells; assay type: functional
[3] = Cytotoxicity against human PHF cells after 24 hrs by MTT assay; assay type: cell-based; outline: as §2
OVCAR-8 = experiment: Cytotoxicity against human OVCAR8 cells; assay type: functional
[4] = Cytotoxicity against human 786-O cells; assay type: functional
SNB-75 = experiment: Cytotoxicity against human SNB75 cells; assay type: functional
Malme-3M = experiment: Cytotoxicity against human MALME-3M cells; assay type: functional
SK-MEL-5 = experiment: Cytotoxicity against human SK-MEL-5 cells; assay type: functional
HOP-92 = experiment: Cytotoxicity against human HOP92 cells; assay type: functional
SK-MEL-2 = experiment: Cytotoxicity against human SK-MEL-2 cells; assay type: functional
DU-145 = experiment: Cytotoxicity against human DU145 cells; assay type: functional
Saccharomyces cerevisiae [5] = experiment: Growth inhibition of POS5-deficient Saccharomyces cerevisiae YPL188W mutant at 20 ug/disc after 24 to 48 hrs by agar diffusion assay; assay type: functional; conditions: read-out: DIZ; outline: as §1
HCC 2998 = experiment: Cytotoxicity against human HCC2998 cells; assay type: functional
SF-539 = experiment: Cytotoxicity against human SF539 cells; assay type: functional
Saccharomyces cerevisiae [6] = experiment: Growth inhibition of wild type Saccharomyces cerevisiae BY4741 at 20 ug/disc after 24 to 48 hrs by agar diffusion assay; assay type: functional; conditions: read-out: DIZ; outline: as §1
BT-549 = experiment: Cytotoxicity against human BT549 cells; assay type: functional
SF-295 = experiment: Cytotoxicity against human SF295 cells; assay type: functional
M14 = experiment: Cytotoxicity against human M14 cells; assay type: functional
MDA-MB-468 = experiment: Cytotoxicity against human MDA-MB-468 cells; assay type: functional
MDA-MB-435 = experiment: Cytotoxicity against human MDA-MB-435 cells; assay type: functional
Saccharomyces cerevisiae [7] = experiment: Growth inhibition of WSC4-deficient Saccharomyces cerevisiae YHL028W mutant at 20 ug/disc 24 to 48 hrs by agar diffusion assay; assay type: functional; conditions: read-out: DIZ; outline: as §1

CC1=C([Se]CC(OC(=O)[C@@H](CO)NC(=O)OC(C)(C)C)C(=O)NC(C)(C)C)C(=O)c2ccccc2C1=O (stereo not given in full)
GI50 (KM12): 1.51 µM | LC50 (KM12): 5.5 µM | TGI (KM12; read-out: pTGI (converted)): 2.88 µM | GI50 (NCI-H322M): 0.447 µM | LC50 (NCI-H322M): 32.4 µM | TGI (NCI-H322M; read-out: pTGI (converted)): 3.72 µM | zone of inhibition at 20 µg/disc (Saccharomyces cerevisiae [1]): 13 mm | GI50 (T47D): 0.331 µM | LC50 (T47D): 8.91 µM | TGI (T47D; read-out: pTGI (converted)): 1.07 µM | zone of inhibition at 20 µg/disc (Saccharomyces cerevisiae [2]): 18 mm | GI50 (CAKI-1): 1.74 µM | LC50 (CAKI-1): 6.61 µM | TGI (CAKI-1; read-out: pTGI (converted)): 3.39 µM | GI50 (NCI-H226): 1.95 µM | CC50 (NCI-H226; read-out: pLC50 (the source's name) (converted)): 9.12 µM | TGI (NCI-H226; read-out: pTGI (converted)): 4.17 µM | GI50 (RPMI-8226): 2.75 µM | LC50 (RPMI-8226): > 100 µM | TGI (RPMI-8226; read-out: pTGI (converted)): 8.91 µM | GI50 (TK-10): 2 µM | LC50 (TK-10): 6.03 µM | TGI (TK-10; read-out: pTGI (converted)): 3.47 µM | IC50 (A-431): 2 µM | GI50 (UO-31): 1.45 µM | LC50 (UO-31): 6.03 µM | TGI (UO-31; read-out: pTGI (converted)): 2.95 µM | GI50 (HT-29): 2.29 µM | LC50 (HT-29): 9.77 µM | TGI (HT-29; read-out: pTGI (converted)): 4.79 µM | GI50 (UACC-62): 1.66 µM | LC50 (UACC-62): 5.62 µM | TGI (UACC-62; read-out: pTGI (converted)): 3.02 µM | GI50 (HCT-116): 1.45 µM | LC50 (HCT-116): 5.37 µM | TGI (HCT-116; read-out: pTGI (converted)): 2.82 µM | IC50 (HUVEC): 3 µM | GI50 (ACHN): 1.58 µM | LC50 (ACHN): 5.75 µM | TGI (ACHN; read-out: pTGI (converted)): 3.02 µM | GI50 (RXF 393): 1.86 µM | LC50 (RXF 393): 5.75 µM | TGI (RXF 393; read-out: pTGI (converted)): 3.31 µM | GI50 (SW-620): 1.78 µM | LC50 (SW-620): 6.31 µM | TGI (SW-620; read-out: pTGI (converted)): 3.31 µM | GI50 (A498): 3.63 µM | LC50 (50% lethal concentration) (A498): 39.8 µM | TGI (A498; read-out: pTGI (converted)): 15.1 µM | GI50 (SR): 0.741 µM | LC50 (SR): > 100 µM | GI50 (NCI-H522): 1.58 µM | LC50 (NCI-H522): 6.17 µM | TGI (NCI-H522; read-out: pTGI (converted)): 3.16 µM | GI50 (SNB-19): 0.661 µM | LC50 (SNB-19): 4.9 µM | TGI (SNB-19; read-out: pTGI (converted)): 2 µM | IC50 [3]: 7 µM | GI50 (OVCAR-8): 1.86 µM | TGI (OVCAR-8; read-out: pTGI (converted)): 3.55 µM | GI50 ([4]; 786-0): 1.95 µM | LC50 ([4]; 786-0): 5.89 µM | TGI ([4]; 786-0, read-out: pTGI (converted)): 3.39 µM | GI50 (SNB-75): 1.29 µM | LC50 (SNB-75): 5.13 µM | TGI (SNB-75; read-out: pTGI (converted)): 2.57 µM | GI50 (Malme-3M): 2.04 µM | LC50 (Malme-3M): 6.92 µM | TGI (Malme-3M; read-out: pTGI (converted)): 3.8 µM | GI50 (SK-MEL-5): 1.58 µM | LC50 (SK-MEL-5): 5.5 µM | TGI (SK-MEL-5; read-out: pTGI (converted)): 2.95 µM | GI50 (HOP-92): 1.86 µM | LC50 (50% lethal concentration) (HOP-92): 6.31 µM | TGI (HOP-92; read-out: pTGI (converted)): 3.39 µM | GI50 (SK-MEL-2): 2.19 µM | LC50 (SK-MEL-2): 9.55 µM | TGI (SK-MEL-2; read-out: pTGI (converted)): 4.57 µM | GI50 (DU-145): 1.91 µM | LC50 (DU-145): 6.03 µM | TGI (DU-145; read-out: pTGI (converted)): 3.39 µM | zone of inhibition at 20 µg/disc (Saccharomyces cerevisiae [5]): 11 mm | GI50 (HCC 2998): 1.82 µM | LC50 (HCC 2998): 5.75 µM | TGI (HCC 2998; read-out: pTGI (converted)): 3.24 µM | GI50 (SF-539): 1.58 µM | LC50 (SF-539): 5.89 µM | TGI (SF-539; read-out: pTGI (converted)): 3.09 µM | zone of inhibition at 20 µg/disc (Saccharomyces cerevisiae [6]): 0 mm | GI50 (BT-549): 1.58 µM | LC50 (BT-549): 5.37 µM | TGI (BT-549; read-out: pTGI (converted)): 2.95 µM | GI50 (SF-295): 0.316 µM | LC50 (SF-295): 22.4 µM | TGI (SF-295; read-out: pTGI (converted)): 1.05 µM | GI50 (M14): 1.66 µM | LC50 (M14): 5.62 µM | TGI (M14; read-out: pTGI (converted)): 3.02 µM | GI50 (MDA-MB-468): 0.759 µM | LC50 (MDA-MB-468): 5.89 µM | TGI (MDA-MB-468; read-out: pTGI (converted)): 2.29 µM | GI50 (MDA-MB-435): 2 µM | LC50 (MDA-MB-435): 8.32 µM | TGI (MDA-MB-435; read-out: pTGI (converted)): 4.07 µM | zone of inhibition at 20 µg/disc (Saccharomyces cerevisiae [7]): 19 mm
